Source: ChEMBL document CHEMBL4138048, “Synthesis of substituted 2H-benzo[e]indazole-9-carboxylate as a potent antihyperglycemic agent that may act through IRS-1, Akt and GSK-3β pathways” (Medchemcomm, 2017)
Calls of active or inactive are those of the source. The rule behind the calls is not given here.

Test system: L6
Experiment: Stimulation of [3H]2-deoxyglucose uptake in rat L6 cells at 10 uM incubated for 16 hrs by scintillation counting method
Format: functional, cell-based
How it was run: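 L6 myotubes incubated with the compound […]; insulin at 100 nM for 20 min served as the positive control. Uptake of ³H-2-deoxyglucose measured and expressed as fold stimulation relative to the control condition.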

Structure (SMILES): COC(=O)c1c(SC)cc(-c2ccc(OC)cc2)c2c1-c1cn(-c3ccccc3)nc1CC2
- Activity: inactive
